Our source for the Activity values is ChEMBL document CHEMBL4354866, “TREK Channel Family Activator with a Well-Defined Structure-Activation Relationship for Pain and Neurogenic Inflammation” (J Med Chem, 2020).

Experiment [1] has as its system Mus musculus. Nature of the experiment: Analgesic activity in cerulein-induced mouse model of acute pancreatitis assessed as reduction in myeloperoxidase activity at 10 mg/kg, ip administered at 2 hrs interval for 10 hrs starting from post-first cerulein challenge and measured 12 hrs post-first cerulein challenge. Format: functional, organism-based. The gist of the method: (§1)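 Cerulein pancreatitis: 7 hourly i.p. injections of 50 µg/kg; 10 mg/kg compound i.p. at 2, 4, 6, 8 and 10 h. Mice killed at 12 h and pancreas harvested for MPO activity and H&E histology. Ten random fields per slide scored blind by two observers for edema, inflammatory infiltration and acinar necrosis; n = 6.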

Experiment [2] has as its system Mus musculus. Nature of the experiment: Analgesic activity in cerulein-induced mouse model of acute pancreatitis assessed as reduction in pancreatic necrosis at 10 mg/kg, ip administered at 2 hrs interval for 10 hrs starting from post-first cerulein challenge and measured 12 hrs post-first cerulein challenge by H and E staining based histopathological analysis. In kind it is functional, organism-based. In short, it runs like this: as §1

Experiment [3] concerns Mus musculus. Nature of the experiment: Analgesic activity in mouse assessed as increase in tail flick latency time at 5 mg/kg, ip at 52 degC by tail immersion test. Format: functional, organism-based. In short, it runs like this: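 Male BALB/c or C57BL/6 mice, 6–8 weeks, acclimated in a holder 15 min/day for 3 days. Distal 3 cm of tail immersed at 5, 20, 40, 46 or 52 °C; flick latency recorded, cut-off 15 s. Compound i.p. in 5% DMSO/5% Tween 80/90% saline (1.25–10 mg/kg at 52 °C; 5 mg/kg across temperatures).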

The subject of experiment [4] is Mus musculus. Briefly: Analgesic activity in cerulein-induced mouse model of acute pancreatitis assessed as reduction in pancreatic edema at 10 mg/kg, ip administered at 2 hrs interval for 10 hrs starting from post-first cerulein challenge and measured 12 hrs post-first cerulein challenge by H and E staining based histopathological analysis. Format: functional, organism-based. In short, it runs like this: as §1

For experiment [5], the system named is Mus musculus. Nature of the experiment: Analgesic activity in cerulein-induced mouse model of acute pancreatitis assessed as reduction in pancreatic inflammatory infiltration at 10 mg/kg, ip administered at 2 hrs interval for 10 hrs starting from post-first cerulein challenge and measured 12 hrs post-first cerulein challenge by H and E staining based histopathological analysis. In kind it is functional, organism-based. In short, it runs like this: as §1

For experiment [6], the target named is T1, Potassium channel subfamily K member 2 (Homo sapiens) (UniProt O95069).
T1 sequence (whole entry): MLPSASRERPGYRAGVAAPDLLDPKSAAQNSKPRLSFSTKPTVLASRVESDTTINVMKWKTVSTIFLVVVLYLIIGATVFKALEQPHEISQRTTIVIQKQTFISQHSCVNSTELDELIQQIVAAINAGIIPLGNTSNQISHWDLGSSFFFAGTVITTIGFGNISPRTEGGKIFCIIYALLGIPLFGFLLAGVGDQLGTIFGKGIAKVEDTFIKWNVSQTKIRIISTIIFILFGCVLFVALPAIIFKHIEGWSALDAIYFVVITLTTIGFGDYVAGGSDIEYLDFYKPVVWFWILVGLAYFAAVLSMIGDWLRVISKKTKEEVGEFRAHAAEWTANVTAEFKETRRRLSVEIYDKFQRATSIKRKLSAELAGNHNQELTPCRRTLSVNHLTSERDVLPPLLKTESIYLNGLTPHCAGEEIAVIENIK
Nature of the experiment: Activation of recombinant human TREK1 expressed in HEK293T cells assessed as increase in K+ current amplitude at 30 uM by whole cell voltage clamp electrophysiological analysis. In kind it is cell-based.

Experiment [7] concerns Mus musculus. Nature of the experiment: Analgesic activity in mouse model of spared nerve injury assessed as reduction in cold hyperalgesia at 30 mg/kg, ip measured at 7 days interval for up to 21 days post spared nerve injury by cold plantar test. In kind it is functional, organism-based. The gist of the method:
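Male mice (BALB/c or C57BL/6, 6-8 weeks) after SNI; compound given i.p. in 5% DMSO, 5% Tween 80, 90% saline. Mice acclimated 3 days on a 6 mm glass plate. A syringe packed with powdered dry ice was applied under the centre of the left hindpaw. Paw withdrawal latency was timed by stopwatch with a 30 s cutoff. Groups compared by unpaired t test or Mann-Whitney.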

The target of experiment [8] is T1, Potassium channel subfamily K member 2 (Homo sapiens). Nature of the experiment: Activation of recombinant human TREK1 expressed in HEK293T cells assessed as increase in K+ current amplitude at 1 mM by whole cell voltage clamp electrophysiological analysis. Format: cell-based.

Structures are written as SMILES. The source made the active and inactive calls.

As for `Cc1ccc2nc(-c3ccc(NC(=O)C4CCCC4)cc3)sc2c1`, the outcome (in the experiment on Mus musculus [1]; with Mus musculus [2]; with Mus musculus [3]; with Mus musculus [4]; with Mus musculus [5]; in experiment [6]) was inactive.
`COC(=O)[C@H]1CC[C@@H](C(=O)Nc2ccc(-c3nc4ccc(C)cc4s3)cc2)C1`: the result in experiment [6] was inactive.
`CC(C)C[C@H](CN)CC(=O)O`: in the experiment with Mus musculus [7], the outcome was Active.
In the case of `C[N+](C)(C)CCSS(C)(=O)=O`, the outcome in experiment [8] was inactive.
